≈ marks a conversion by molar mass, not a printed value.
Test system: Mycobacterium tuberculosis
Test: Activity against Mycobacterium tuberculosis (H37Rv) using the standard BACTEC radiometric growth assay
Type: functional
How it was run: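 BACTEC radiometric MIC against M. tuberculosis H37Rv. Compounds in DMSO (1 mg/mL stock), final 50, 25, 12.5, 6.25, 3.0, 1.5 µg/mL. Inoculum 0.1 mL of a 1.0 McFarland suspension. Controls: DMSO direct control and 1:100 organism dilution. Incubated 37 °C, growth index read daily until the 1:100 control reached 30. MIC = lowest concentration with 1-day GI change below the 1:100 control.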

[1] = Mycobacterium tuberculosis, read-out: MIC

SMILES	MIC [1]	MIC
CCCCCCCC[S+]([O-])CC(=O)OC (stereo unspecified)	12.5 µg/mL (≈ 53.3 µM)	
CC(C)CCCC(C)CCS(=O)(=O)CC(N)=O (stereo unspecified)	6.25 µg/mL (≈ 23.7 µM)	
CCCCCCCCS(=O)(=O)NS(C)(=O)=O	> 25 µg/mL	
CCCCCCS(=O)(=O)CC(N)=O	> 50 µg/mL	
NC(=O)CS(=O)(=O)CCCCc1ccccc1	> 25 µg/mL	
CCCCCCCCCCP(=O)([O-])CC(N)=O.[K+]	> 50 µg/mL	
CCCCCCCCCCS(=O)(=O)CCC(N)=O	> 25 µg/mL	
CCCCCCCCS(=O)(=O)CC(N)=O	6.25 µg/mL (≈ 26.6 µM)	
CCCCCCCCS(=O)(=O)CC(=O)O	> 25 µg/mL	
CCCCCCCCCC[S+]([O-])CC(N)=O (stereo unspecified)	6.25 µg/mL (≈ 25.3 µM)	
CCCCCCCCCCCCCCCCCCS(=O)(=O)CC(N)=O	> 50 µg/mL	
CCCCCCCC[S+]([O-])CC(=O)OCc1ccccc1 (stereo unspecified)	6.25 µg/mL (≈ 20.1 µM)	
CCCCCCCCS(=O)(=O)NS(N)(=O)=O	> 25 µg/mL	
CCCCCCCCS(=O)(=O)CC(=O)OCc1ccccc1	12.5 µg/mL (≈ 38.3 µM)	
CCCCCCCCS(=O)(=O)NC(N)=O	> 25 µg/mL	
CCCCCCCCCCS(=O)(=O)C(C)C(N)=O (stereo unspecified)	> 25 µg/mL	
CCCCCCC/C=C/S(=O)(=O)CC(N)=O	12.5 µg/mL (≈ 50.5 µM)	
CCCCCCCCCCS(=O)(=O)CC(N)=O	1.5 µg/mL (≈ 5.69 µM)	
CCOCCOCCS(=O)(=O)CC(N)=O	> 25 µg/mL	
NC(=O)CS(=O)(=O)CCCCCCc1ccccc1	12.5 µg/mL (≈ 44.1 µM)	
CCCCCCCS(=O)(=O)CC(N)=O	> 25 µg/mL	

SMILES	MIC [1]	MIC
CCCCCCCCCCOCC(N)=O	> 25 µg/mL	
CCCCCCCCCCCCS(=O)(=O)CC(N)=O	12.5 µg/mL (≈ 42.9 µM)	
CCCCCCCCC[S@@+]([O-])CC(N)=O	25 µg/mL (≈ 107 µM)	
NC(=O)CS(=O)(=O)CCCCCc1ccccc1	12.5 µg/mL (≈ 46.4 µM)	
CCCCCCCCS(=O)(=O)CC(=O)OC	> 25 µg/mL	
CCCCCCCCCS(=O)(=O)CC(N)=O	3 µg/mL (≈ 12 µM)	
CC(C)CCCCCCCS(=O)(=O)CC(N)=O	1.5 µg/mL (≈ 5.69 µM)	
CCCCCCC/C=C\S(=O)(=O)CC(N)=O	12.5 µg/mL (≈ 50.5 µM)	
CCCCCCCCCCSCC(N)=O	25 µg/mL (≈ 108 µM)	
CCCCCCCCC[S+]([O-])CC(=O)OC (racemic)	> 25 µg/mL	
CCCCCCCCC[S+]([O-])CC(N)=O (racemic)	25 µg/mL (≈ 107 µM)	
CCCCCCCCC[S+]([O-])CC(=O)OC (single isomer, unassigned)	> 25 µg/mL	
CCCCCCCCC[S+]([O-])CC(N)=O (single isomer, unassigned)		25 µg/mL (≈ 107 µM)
C/C=C/C/C=C/CCC(=O)[C@H]1O[C@H]1C(N)=O [CERULENIN]	1.5 µg/mL (≈ 6.72 µM)	
CC[C@@H](CO)NCCN[C@@H](CC)CO [ETHAMBUTOL]	2 µg/mL (≈ 9.79 µM)	
NNC(=O)c1ccncc1 [ISONIAZID]	0.1 µg/mL (≈ 0.729 µM)	
NC(=O)c1cnccn1 [PYRAZINAMIDE]	100 µg/mL (≈ 812 µM)	
CO[C@H]1/C=C/O[C@@]2(C)Oc3c(C)c(O)c4c(O)c(c(/C=N/N5CCN(C)CC5)c(O)c4c3C2=O)NC(=O)/C(C)=C\C=C\[C@H](C)[C@H](O)[C@@H](C)[C@@H](O)[C@@H](C)[C@H](OC(C)=O)[C@@H]1C [RIFAMPIN]	2 µg/mL (≈ 2.43 µM)	
CN[C@@H]1[C@H](O[C@H]2[C@H](O[C@H]3[C@H](O)[C@@H](O)[C@H](N=C(N)N)[C@@H](O)[C@@H]3N=C(N)N)O[C@@H](C)[C@]2(O)C=O)O[C@@H](CO)[C@H](O)[C@H]1O [STREPTOMYCIN]	2 µg/mL (≈ 3.44 µM)	
C=C/C(C)=C/[C@@]1(C)SC(=O)C(C)=C1O [THIOLACTOMYCIN]	25 µg/mL (≈ 119 µM)	

From ChEMBL document CHEMBL1133632, “A new class of antituberculosis agents” (2000)
